Data: article PMC6489120 (Journal of medicinal chemistry, 2018)
Converted amounts (≈) assume the structure as drawn.

Assays:
[1] = biological target: T1, EP300 (Homo sapiens, UniProt Q09472); experiment: DiscoverX BROMOscan; format: binding; details: BROMOscan Kd
T1 sequence (Q09472 1040-1161 limits assumed): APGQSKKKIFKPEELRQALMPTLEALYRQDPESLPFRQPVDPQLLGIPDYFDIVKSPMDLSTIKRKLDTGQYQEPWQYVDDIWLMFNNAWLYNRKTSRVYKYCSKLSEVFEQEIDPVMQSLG

[2] = system: 23 other non-BET family bromodomain containing proteins; experiment: DiscoverX BROMOscan, other non-BET bromodomains summary; format: binding; details: at concentrations of 3–4 µM
[3] = animal weight and signs of toxicity in efficacy studies; format: in vivo; details: all the three dose-schedules tested
[4] = full pharmacokinetics in mice; format: in vivo; details: Balb/c, mouse, plasma, po, 25 mg/kg
Summary of the method: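 Balb/c mice dosed orally at 25 mg/kg (iv arm 5.0 mg/kg), test compound in 20% (v/v) PCP and 70% (v/v) PBS. Blood taken 0, 5, 15, 30 min and 1, 2, 4, 6, 8, 24 h post-dose and centrifuged; plasma held at −80 °C. Plasma levels by LC−MS/MS (C18, formic acid/CH3CN gradient, positive-ion MRM); parameters by noncompartmental analysis.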

[5] = aqueous solubility; format: physicochemical; details: aqueous solution
[6] = system: other 371 kinases; experiment: kinase panel by Reaction Biology; format: biochemical; details: at 3 µM
[7] = biological target: CECR2 (Homo sapiens, UniProt Q9BXF3); experiment: DiscoverX BROMOscan; format: binding; details: BROMOscan Kd
CECR2, sequence (Q9BXF3 424-538 limits assumed): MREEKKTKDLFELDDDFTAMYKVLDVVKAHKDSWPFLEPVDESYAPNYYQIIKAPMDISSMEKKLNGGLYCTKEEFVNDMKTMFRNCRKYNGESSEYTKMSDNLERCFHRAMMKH

[8] = biological target: CREBBP (Homo sapiens, UniProt Q92793); experiment: DiscoverX BROMOscan; format: binding; details: BROMOscan Kd
CREBBP, sequence (Q92793 1081-1197 limits assumed): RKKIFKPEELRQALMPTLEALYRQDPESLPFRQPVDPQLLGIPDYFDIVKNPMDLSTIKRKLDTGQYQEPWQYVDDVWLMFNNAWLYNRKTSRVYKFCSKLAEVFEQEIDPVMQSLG

[9] = biological target: BRD4 BD1 (Homo sapiens, UniProt O60885); experiment: fluorescence polarization binding assay, BRD4 BD1; details: relative to compound 24
Summary of the method: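 Binding measured by fluorescence polarization against recombinant human BRD4 BD1 (residues 44−168), using the group's previously established FP assay.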

times less potent than 24 in binding to BRD4 BD1 [9] [times] | SMILES | selectivity for BET bromodomains over EP300 [1] [fold] | binding affinity to 23 other non-BET bromodomain containing proteins [2] | other signs of toxicity [3] | weight loss [3] | Cmax [4] [µM] | solubility ([5]; pH 3, aqueous buffer) [µM] | solubility ([5]; pH 11, aqueous buffer) [µM] | inhibition against other 371 kinases [6] | selectivity for BET bromodomains over CRCR2 [7] [fold] | selectivity for BET bromodomains over CREBBP [8] [fold]
 | COc1cc2c(cc1-c1c(C)noc1C)[nH]c1nc(C)nc(Nc3cc(C4CC4)nn3C)c12 [Compound 28, N-(3-Cyclopropyl-1-methyl-1H-pyrazol-5-yl)-7-(3,5-dimethylisoxazol-4-yl)-6-methoxy-2-methyl-9H-pyrimido[4,5-b]indol-4-amine] | > 50 | no appreciable binding affinity | does not cause other signs of toxicity | no more than 5% | 6.4 | 19.5 ± 5.5 (≈ 8.65 µg/mL) | 14 ± 0.5 (≈ 6.21 µg/mL) | no appreciable inhibition | > 50 | > 20
> 5 | COc1cc2c(cc1-c1c(C)noc1C)[nH]c1nc(C)nc(Nc3c(C)c(C4CC4)nn3C)c12 [Compound 37, N-(3-Cyclopropyl-1,4-dimethyl-1H-pyrazol-5-yl)-7-(3,5-dimethylisoxazol-4-yl)-6-methoxy-2-methyl-9H-pyrimido[4,5-b]indol-4-amine] |  |  |  |  |  |  |  |  |  | 
